Experimental data from ChEMBL document CHEMBL4376814, “Novel cyclin-dependent kinase 9 (CDK9) inhibitor with suppression of cancer stemness activity against non-small-cell lung cancer” (Eur J Med Chem, 2019).
Activity calls are given as the source filed them. No cut-off for these calls is given here.

Legend:
[1] = biological target: CDK4/Cyclin D3 (Homo sapiens, UniProt P11802); assay: Inhibition of recombinant full-length human CDK4/cyclinD3 using Rb fragment as substrate measured after 40 mins in presence of [gamma33P]ATP by scintillation counting method; type: protein-complex assay
[2] = biological target: Tyrosine-protein kinase receptor TYRO3 (Homo sapiens) (UniProt Q06418); assay: Inhibition of human RSE (451 to end residues) at 1 uM using KVEKIGEGTYGVVYK as substrate measured after 40 mins in presence of [gamma33P]ATP by scintillation counting method relative to control
Method in brief: (§1)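 Percent inhibition of kinase activity at a single compound concentration, measured by the outsourced Eurofins KinaseProfiler panel. Values are the mean of two independent experiments.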

[3] = test system: Hepatocyte growth factor receptor (Homo sapiens), P08581 [Y1230H]; assay: Inhibition of recombinant human MET A1209G/V1290L/Y1248H mutant (974 to end residues) at 1 uM using KKKGQEEEYVFIE as substrate measured after 40 mins in presence of [gamma33P]ATP by scintillation counting method relative to control
[4] = biological target: Aurora kinase B (Homo sapiens) (UniProt Q96GD4); assay: Inhibition of recombinant full-length human AURKB at 1 uM using AKRRRLSSLRA as substrate measured after 40 mins in presence of [gamma33P]ATP by scintillation counting method relative to control
[5] = test system: NCI-H1299; assay: Induction of apoptosis in human H1299 cells assessed as viable cells at 1 uM after 48 hrs by AnnexinV-FITC/PI staining-based flow cytometric analysis (reference value: 97.1%); type: functional; conditions: NCI-H1299, 48 h, read-out: Activity
[6] = biological target: Tau-tubulin kinase 1 (Homo sapiens) (UniProt Q5TCY1); assay: Inhibition of recombinant human TTBK1 (1 to 479 residues) at 1 uM using casein as substrate measured after 40 mins in presence of [gamma33P]ATP by scintillation counting method relative to control
[7] = biological target: Serine/threonine-protein kinase PLK3 (Homo sapiens) (UniProt Q9H4B4); assay: Inhibition of recombinant human Plk3 (19 to 301 residues) at 1 uM using casein as substrate measured after 40 mins in presence of [gamma33P]ATP by scintillation counting method relative to control
Method in brief: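 Single-point inhibition at 1 µM was measured in the Eurofins KinaseProfiler panel. Values are the mean of two independent experiments.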

[8] = biological target: PI3K p110 beta/p85 alpha (Homo sapiens) (UniProt P27986+P42338); assay: Inhibition of recombinant full-length human PI3K p110beta/p85alpha at 1 uM using phosphatidylinositol-4, 5-bisphosphate as substrate measured after 40 mins by fluorescence assay relative to control; type: protein-complex assay
[9] = test system: RAF proto-oncogene serine/threonine-protein kinase (Homo sapiens), P04049 [Y340D,Y341D]; assay: Inhibition of recombinant human c-RAF Y340D/Y341D double mutant ([…]) at 1 uM using inactive MEK1 as substrate measured after 40 mins in presence of [gamma33P]ATP by scintillation counting method relative to control
[10] = test system: Serine/threonine-protein kinase Sgk1 (Homo sapiens), O00141 [S422D]; assay: Inhibition of recombinant human SGK S422D mutant (60 to end residues) at 1 uM using GRPRTSSFAEGKK as substrate measured after 40 mins in presence of [gamma33P]ATP by scintillation counting method relative to control
[11] = biological target: Myotonin-protein kinase (Homo sapiens) (UniProt Q09013); assay: Inhibition of recombinant human DMPK (1 to 549 residues) at 1 uM using KKSRGDYMTMQIG as substrate measured after 40 mins in presence of [gamma33P]ATP by scintillation counting method relative to control
[12] = biological target: CDK4/Cyclin D3 (Homo sapiens) (UniProt P11802+P30281); assay: Inhibition of recombinant full-length human CDK4/cyclinD3 at 500 nM using Rb fragment as substrate measured after 40 mins in presence of [gamma33P]ATP by scintillation counting method relative to control; type: protein-complex assay; method in brief: as §1
[13] = test system: NCI-H1299; assay: Antitumour activity against human H1299 cells xenografted in Balb/c mouse assessed as inhibition of tumour growth at 20 mg/kg, po administered for 21 days by digital caliper method relative to control; type: functional; conditions: 504 h, read-out: TGI
Method in brief: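 Female nude mice, 6-8 weeks old, injected subcutaneously with 1×10^6 H1299 cells (100 µL of a 1×10^7/mL suspension in serum-free medium). At 100-120 mm3, randomized into groups of 5. Dosed orally each day for 21 days with drug dissolved in DMSO, or with vehicle. Caliper measurements and body weight taken every other day. Volume = short²×long×0.5. Growth inhibition based on change in volume relative to vehicle. Tumours weighed at the end.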

[14] = biological target: Dual specificity mitogen-activated protein kinase kinase 6 (Homo sapiens) (UniProt P52564); assay: Inhibition of recombinant human MKK6 (4 to end residues) at 1 uM using unactive SAPK2a as substrate measured after 40 mins in presence of [gamma33P]ATP by scintillation counting method relative to control
[15] = biological target: Mitogen-activated protein kinase kinase kinase kinase 3 (Homo sapiens) (UniProt Q8IVH8); assay: Inhibition of recombinant human MAP4K3 (1 to 291 residues) at 1 uM using RLGRDKYKTLRQIRQ as substrate measured after 40 mins in presence of [gamma33P]ATP by scintillation counting method relative to control
[16] = biological target: Serine/threonine-protein kinase 35 (Homo sapiens) (UniProt Q8TDR2); assay: Inhibition of full length recombinant human CLIK1 at 1 uM using RSRSRSRSRSRSRSR as substrate measured after 40 mins in presence of [gamma33P]ATP by scintillation counting method relative to control
[17] = biological target: Serine/threonine-protein kinase tousled-like 1 (Homo sapiens) (UniProt Q9UKI8); assay: Inhibition of recombinant full-length human TLK1 at 1 uM using casein as substrate measured after 40 mins in presence of [gamma33P]ATP by scintillation counting method relative to control
[18] = biological target: NUAK family SNF1-like kinase 1 (Homo sapiens) (UniProt O60285); assay: Inhibition of recombinant human ARK5 (2 to end residues) at 1 uM using KKKVSRSGLYRSPSMPENLNRPR as substrate measured after 40 mins in presence of [gamma33P]ATP by scintillation counting method relative to control
[19] = test system: A549; assay: Inhibition of tumorsphere formation in human A549 cells assessed as decrease in number of spheres at 0.25 to 1 uM after 2 weeks by microscopic analysis; type: functional, cell-based
[20] = test system: NCI-H1299; assay: Induction of apoptosis in human H1299 cells assessed as early apoptotic cells at 0.5 uM after 48 hrs by AnnexinV-FITC/PI staining-based flow cytometric analysis (reference value: 0.248%); type: functional
[21] = biological target: Serine/threonine-protein kinase PLK2 (Homo sapiens) (UniProt Q9NYY3); assay: Inhibition of human Snk (65 to 409 residues) at 1 uM using casein as substrate measured after 40 mins in presence of [gamma33P]ATP by scintillation counting method relative to control; method in brief: as §1

Sequence of Mitogen-activated protein kinase kinase kinase kinase 3 (Homo sapiens) (Q8IVH8 whole entry, the tested form may be a part): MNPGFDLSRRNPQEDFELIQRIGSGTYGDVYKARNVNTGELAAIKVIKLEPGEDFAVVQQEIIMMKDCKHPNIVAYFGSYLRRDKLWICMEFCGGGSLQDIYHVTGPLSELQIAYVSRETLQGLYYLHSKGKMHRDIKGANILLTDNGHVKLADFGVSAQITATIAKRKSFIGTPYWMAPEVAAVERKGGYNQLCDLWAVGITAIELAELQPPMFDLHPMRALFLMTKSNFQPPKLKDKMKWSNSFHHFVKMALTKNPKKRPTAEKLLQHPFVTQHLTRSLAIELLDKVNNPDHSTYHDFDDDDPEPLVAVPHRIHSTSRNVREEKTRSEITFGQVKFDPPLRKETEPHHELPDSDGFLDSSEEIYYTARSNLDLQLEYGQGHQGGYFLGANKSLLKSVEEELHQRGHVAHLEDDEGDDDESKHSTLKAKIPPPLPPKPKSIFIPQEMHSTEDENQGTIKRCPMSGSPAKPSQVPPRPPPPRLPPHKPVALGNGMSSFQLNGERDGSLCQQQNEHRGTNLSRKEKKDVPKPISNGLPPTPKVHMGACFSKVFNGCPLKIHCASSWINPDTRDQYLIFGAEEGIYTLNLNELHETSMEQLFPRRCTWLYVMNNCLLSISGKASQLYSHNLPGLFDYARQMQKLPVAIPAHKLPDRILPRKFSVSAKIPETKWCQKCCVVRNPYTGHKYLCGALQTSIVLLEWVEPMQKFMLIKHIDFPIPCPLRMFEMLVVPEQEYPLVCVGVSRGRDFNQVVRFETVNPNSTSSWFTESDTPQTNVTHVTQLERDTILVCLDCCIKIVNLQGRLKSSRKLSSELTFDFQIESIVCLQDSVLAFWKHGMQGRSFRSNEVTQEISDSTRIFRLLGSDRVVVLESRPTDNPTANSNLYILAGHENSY
Sequence of Serine/threonine-protein kinase tousled-like 1 (Homo sapiens) (Q9UKI8 whole entry): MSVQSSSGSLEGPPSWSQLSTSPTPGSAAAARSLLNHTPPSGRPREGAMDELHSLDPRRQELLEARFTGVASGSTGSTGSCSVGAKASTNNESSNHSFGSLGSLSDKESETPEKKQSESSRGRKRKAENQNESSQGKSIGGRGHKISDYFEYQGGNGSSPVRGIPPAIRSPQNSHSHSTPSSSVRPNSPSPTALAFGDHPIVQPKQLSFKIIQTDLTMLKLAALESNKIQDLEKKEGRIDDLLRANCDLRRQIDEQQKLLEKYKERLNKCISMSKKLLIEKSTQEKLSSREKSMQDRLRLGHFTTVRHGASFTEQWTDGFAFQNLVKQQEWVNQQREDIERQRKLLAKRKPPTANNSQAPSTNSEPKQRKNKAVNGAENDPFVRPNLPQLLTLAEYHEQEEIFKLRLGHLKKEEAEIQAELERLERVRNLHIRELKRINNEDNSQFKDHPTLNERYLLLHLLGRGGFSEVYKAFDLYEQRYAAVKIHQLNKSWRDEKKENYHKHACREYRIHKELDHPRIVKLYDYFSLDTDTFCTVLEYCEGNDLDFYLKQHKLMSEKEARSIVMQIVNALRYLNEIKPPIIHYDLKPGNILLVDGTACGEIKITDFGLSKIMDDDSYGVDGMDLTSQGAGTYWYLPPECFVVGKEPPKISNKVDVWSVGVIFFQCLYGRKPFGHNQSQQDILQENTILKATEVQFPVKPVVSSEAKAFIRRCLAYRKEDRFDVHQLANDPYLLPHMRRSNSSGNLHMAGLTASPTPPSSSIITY
Sequence of Myotonin-protein kinase (Homo sapiens) (Q09013 whole entry, the tested form may be a part): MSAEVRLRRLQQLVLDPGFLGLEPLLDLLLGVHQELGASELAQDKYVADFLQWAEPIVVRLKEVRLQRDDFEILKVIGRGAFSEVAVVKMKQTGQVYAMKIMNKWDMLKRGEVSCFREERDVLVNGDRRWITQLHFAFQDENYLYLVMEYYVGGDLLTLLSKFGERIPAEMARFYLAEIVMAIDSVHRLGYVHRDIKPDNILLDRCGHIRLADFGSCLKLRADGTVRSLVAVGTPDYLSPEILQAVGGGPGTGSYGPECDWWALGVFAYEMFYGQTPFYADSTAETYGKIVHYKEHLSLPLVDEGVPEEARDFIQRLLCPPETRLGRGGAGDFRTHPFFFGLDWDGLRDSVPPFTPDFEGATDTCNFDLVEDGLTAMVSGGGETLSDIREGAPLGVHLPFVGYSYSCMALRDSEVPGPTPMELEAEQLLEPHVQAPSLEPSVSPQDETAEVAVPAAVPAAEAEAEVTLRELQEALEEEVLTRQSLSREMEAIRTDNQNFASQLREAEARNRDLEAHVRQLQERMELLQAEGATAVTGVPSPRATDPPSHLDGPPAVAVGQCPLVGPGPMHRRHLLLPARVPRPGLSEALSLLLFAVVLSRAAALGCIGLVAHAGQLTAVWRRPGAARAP
Sequence of CDK4/Cyclin D3 (P11802 whole entry, the tested form may be a part): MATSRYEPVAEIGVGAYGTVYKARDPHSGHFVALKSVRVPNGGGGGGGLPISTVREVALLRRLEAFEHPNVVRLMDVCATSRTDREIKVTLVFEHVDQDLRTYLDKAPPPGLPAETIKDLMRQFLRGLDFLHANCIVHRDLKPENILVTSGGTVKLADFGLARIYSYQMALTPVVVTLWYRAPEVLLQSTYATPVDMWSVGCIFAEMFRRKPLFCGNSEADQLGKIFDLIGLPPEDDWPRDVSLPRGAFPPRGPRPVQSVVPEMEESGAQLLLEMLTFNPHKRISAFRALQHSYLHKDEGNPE
Sequence of CDK4/Cyclin D3 (P30281 whole entry, further chain, the tested form may be a part): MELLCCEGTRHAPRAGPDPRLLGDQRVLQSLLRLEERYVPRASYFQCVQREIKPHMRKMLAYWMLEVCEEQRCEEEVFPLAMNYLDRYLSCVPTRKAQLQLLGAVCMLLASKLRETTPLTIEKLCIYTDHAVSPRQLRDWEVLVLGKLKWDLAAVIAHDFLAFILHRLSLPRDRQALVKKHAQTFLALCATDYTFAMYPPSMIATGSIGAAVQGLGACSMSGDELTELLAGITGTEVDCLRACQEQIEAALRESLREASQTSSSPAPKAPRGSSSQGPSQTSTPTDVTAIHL
Sequence of Aurora kinase B (Homo sapiens) (Q96GD4 whole entry): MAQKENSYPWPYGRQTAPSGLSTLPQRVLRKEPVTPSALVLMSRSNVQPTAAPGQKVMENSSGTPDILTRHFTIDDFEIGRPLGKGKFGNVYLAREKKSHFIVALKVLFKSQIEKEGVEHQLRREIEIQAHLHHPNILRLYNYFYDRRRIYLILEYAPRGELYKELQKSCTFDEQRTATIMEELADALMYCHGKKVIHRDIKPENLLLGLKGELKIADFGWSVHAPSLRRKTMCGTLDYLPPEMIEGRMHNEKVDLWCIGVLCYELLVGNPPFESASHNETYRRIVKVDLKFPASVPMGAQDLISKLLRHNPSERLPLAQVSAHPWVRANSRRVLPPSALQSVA
Sequence of Dual specificity mitogen-activated protein kinase kinase 6 (Homo sapiens) (P52564 whole entry, the tested form may be a part): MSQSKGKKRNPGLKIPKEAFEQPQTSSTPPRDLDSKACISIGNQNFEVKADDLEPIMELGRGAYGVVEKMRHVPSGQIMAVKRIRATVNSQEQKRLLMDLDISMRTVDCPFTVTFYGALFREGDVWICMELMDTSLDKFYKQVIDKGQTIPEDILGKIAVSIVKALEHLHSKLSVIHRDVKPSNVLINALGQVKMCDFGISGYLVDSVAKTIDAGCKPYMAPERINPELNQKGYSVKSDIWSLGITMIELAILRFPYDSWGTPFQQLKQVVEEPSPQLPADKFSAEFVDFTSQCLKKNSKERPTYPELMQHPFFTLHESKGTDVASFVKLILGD
Sequence of Serine/threonine-protein kinase Sgk1 (Homo sapiens), O00141 [S422D] (O00141 whole entry S422D, the tested form may be a part): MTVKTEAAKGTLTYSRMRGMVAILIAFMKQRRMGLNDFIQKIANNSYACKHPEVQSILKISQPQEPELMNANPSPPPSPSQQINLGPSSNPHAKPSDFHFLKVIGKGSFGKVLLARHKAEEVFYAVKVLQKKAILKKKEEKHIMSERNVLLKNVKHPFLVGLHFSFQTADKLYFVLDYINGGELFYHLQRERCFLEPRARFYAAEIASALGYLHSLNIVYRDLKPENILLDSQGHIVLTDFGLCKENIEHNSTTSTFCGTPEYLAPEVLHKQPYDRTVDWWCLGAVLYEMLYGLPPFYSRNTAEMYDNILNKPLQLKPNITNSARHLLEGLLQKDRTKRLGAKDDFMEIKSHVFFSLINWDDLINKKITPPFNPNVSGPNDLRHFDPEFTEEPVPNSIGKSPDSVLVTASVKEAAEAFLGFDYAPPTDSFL
Sequence of Serine/threonine-protein kinase 35 (Homo sapiens) (Q8TDR2 whole entry): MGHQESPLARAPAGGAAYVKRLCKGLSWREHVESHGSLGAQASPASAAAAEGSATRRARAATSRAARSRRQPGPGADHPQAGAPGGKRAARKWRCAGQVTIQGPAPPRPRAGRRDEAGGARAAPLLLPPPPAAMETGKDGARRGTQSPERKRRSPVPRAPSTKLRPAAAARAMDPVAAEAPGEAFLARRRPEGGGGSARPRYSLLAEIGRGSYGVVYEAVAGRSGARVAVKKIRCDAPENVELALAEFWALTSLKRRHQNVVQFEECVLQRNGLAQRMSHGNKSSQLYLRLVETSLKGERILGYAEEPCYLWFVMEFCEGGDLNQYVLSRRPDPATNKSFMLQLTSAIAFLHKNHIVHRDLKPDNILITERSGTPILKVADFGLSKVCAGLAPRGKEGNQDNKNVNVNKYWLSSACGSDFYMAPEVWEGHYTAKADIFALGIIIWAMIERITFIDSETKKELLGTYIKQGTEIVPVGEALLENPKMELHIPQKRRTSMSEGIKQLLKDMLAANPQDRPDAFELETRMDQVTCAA

For `CN(C)C(=O)c1cc2cnc(Nc3ccc(NC(=O)CCCCCCCN=C=S)cc3)nc2n1C1CCCC1`, the IC50 [1] was 148 nM, the inhibition [2] was 26% and the inhibition [3] was 62%. It also gave an inhibition [4] of 99%, a viability at 1 µM [5] of 89.6% and an inhibition [6] of -7%. For the same compound, the inhibition [7] was 1%, the inhibition [8] was 5% and the inhibition [9] was 33%. The inhibition [10] was 24%, the inhibition [11] was 5% and the inhibition [12] was 75%. The inhibition in vivo at 20 mg/kg [13] was 62%, the inhibition [14] was 30% and the inhibition [15] was 95%. For the same compound, the inhibition [16] was 14%, the inhibition [17] was 7% and the inhibition [18] was 79%. For the same compound, the Activity [19] was “Active”, the Activity [20] was 0.758% and the inhibition [21] was 4%.
